Results reported in ChEMBL document CHEMBL1152208, “The discovery of biaryl carboxamides as novel small molecule agonists of the motilin receptor” (Bioorg Med Chem Lett, 2008).

What was measured:
Motilin receptor [1] = target: T1, Motilin receptor (Homo sapiens, UniProt O43193); experiment: Agonist activity at human recombinant motilin receptor expressed in HEK293 cells by FLIPR assay; format: functional, cell-based
Method in brief: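 HEK293 cells stably expressing human motilin receptor, seeded on poly-lysine plates 24 h before assay. Loaded with Fluo-4-AM (final) and 1 mM probenecid (final) in HEPES-buffered saline with 0.1% BSA for 1 h at 25 °C, washed, rested 20 min at 25 °C. Fluorescence change followed for 2 min after compound addition. Peak change over baseline was fitted with a 4-parameter logistic to give pEC50. Mean of at least three independent experiments (n = 2 for some).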

Liver microsomes [2] = experiment: Intrinsic clearance in human liver microsome; format: ADME
Liver microsomes [3] = experiment: Intrinsic clearance in rat liver microsome; format: ADME
Cytochrome P450 3A4 [4] = target: T2, Cytochrome P450 3A4 (Homo sapiens, UniProt P08684); experiment: Inhibition of CYP3A4 using diethoxyfluorescein substrate; format: ADME
T2 sequence (P08684 whole entry): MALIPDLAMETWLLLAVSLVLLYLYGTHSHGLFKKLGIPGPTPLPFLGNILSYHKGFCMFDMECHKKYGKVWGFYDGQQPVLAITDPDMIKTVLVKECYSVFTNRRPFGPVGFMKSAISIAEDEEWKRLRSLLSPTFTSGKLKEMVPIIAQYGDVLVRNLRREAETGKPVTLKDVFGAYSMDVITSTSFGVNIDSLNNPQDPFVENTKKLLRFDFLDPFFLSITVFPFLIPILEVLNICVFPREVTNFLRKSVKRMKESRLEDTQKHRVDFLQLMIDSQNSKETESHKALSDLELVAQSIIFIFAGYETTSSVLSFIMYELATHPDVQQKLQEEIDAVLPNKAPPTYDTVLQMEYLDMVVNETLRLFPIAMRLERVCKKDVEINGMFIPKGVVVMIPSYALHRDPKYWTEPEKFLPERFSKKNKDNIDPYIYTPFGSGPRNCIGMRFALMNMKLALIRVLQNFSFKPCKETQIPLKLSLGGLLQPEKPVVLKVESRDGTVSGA

Cytochrome P450 3A4 [5] = target: T2, Cytochrome P450 3A4; experiment: Inhibition of CYP3A4 using phenyl-piperazinyl-methyl-benzyl-resofurin substrate; format: ADME
[6] = Aqueous solubility of the compound; format: physicochemical
Stomach [7] = experiment: Potentiation of electrical field stimulation-induced contraction in New Zealand white rabbit gastric antrum at 1 uM; format: functional; conditions: Oryctolagus cuniculus
[8] = Clearance in rat; format: ADME, organism-based; conditions: in vivo
[9] = Clearance in dog; format: ADME, organism-based, Canis lupus familiaris; conditions: in vivo
[10] = target: Voltage-gated inwardly rectifying potassium channel KCNH2 (Homo sapiens, UniProt Q12809); experiment: Inhibition of human ERG binding
Sequence of Voltage-gated inwardly rectifying potassium channel KCNH2 (Q12809 whole entry): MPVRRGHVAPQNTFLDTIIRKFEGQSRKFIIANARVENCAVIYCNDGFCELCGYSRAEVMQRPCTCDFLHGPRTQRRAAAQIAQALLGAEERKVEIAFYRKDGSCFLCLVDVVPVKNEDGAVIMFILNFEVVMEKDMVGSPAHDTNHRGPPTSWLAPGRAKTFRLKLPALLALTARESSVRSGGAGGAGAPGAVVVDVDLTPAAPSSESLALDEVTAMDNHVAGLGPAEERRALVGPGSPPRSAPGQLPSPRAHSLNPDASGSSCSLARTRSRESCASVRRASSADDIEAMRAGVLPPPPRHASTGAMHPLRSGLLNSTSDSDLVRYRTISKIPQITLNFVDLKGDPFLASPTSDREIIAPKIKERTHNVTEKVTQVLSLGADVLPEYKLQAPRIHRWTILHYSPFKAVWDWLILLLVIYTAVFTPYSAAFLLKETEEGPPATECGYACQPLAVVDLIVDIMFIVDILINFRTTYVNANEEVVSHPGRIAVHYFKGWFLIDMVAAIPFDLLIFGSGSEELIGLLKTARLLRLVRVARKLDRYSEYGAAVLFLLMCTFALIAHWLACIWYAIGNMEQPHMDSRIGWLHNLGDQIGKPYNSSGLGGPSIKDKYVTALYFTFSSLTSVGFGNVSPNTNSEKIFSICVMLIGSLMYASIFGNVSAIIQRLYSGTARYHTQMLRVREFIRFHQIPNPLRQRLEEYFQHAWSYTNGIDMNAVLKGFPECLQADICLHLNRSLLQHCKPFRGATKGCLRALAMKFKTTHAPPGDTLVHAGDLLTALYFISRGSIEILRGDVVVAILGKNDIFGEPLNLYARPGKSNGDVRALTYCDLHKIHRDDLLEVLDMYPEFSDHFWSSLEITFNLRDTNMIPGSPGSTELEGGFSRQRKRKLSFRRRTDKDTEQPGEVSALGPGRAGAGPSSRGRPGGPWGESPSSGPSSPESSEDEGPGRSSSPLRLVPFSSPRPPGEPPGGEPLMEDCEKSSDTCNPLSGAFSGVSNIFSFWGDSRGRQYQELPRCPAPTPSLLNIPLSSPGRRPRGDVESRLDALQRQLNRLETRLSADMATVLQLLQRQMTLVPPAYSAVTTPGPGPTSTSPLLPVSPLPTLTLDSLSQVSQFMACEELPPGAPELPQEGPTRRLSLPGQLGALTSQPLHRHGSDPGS

Stomach [11] = experiment: Potentiation of electrical field stimulation-induced contraction in New Zealand white rabbit gastric antrum at 0.3 uM; format: functional; conditions: Oryctolagus cuniculus
Stomach [12] = experiment: Potentiation of electrical field stimulation-induced contraction in New Zealand white rabbit gastric antrum at 3 uM; format: functional; conditions: Oryctolagus cuniculus
[13] = target: Growth hormone secretagogue receptor type 1 (Homo sapiens, UniProt Q92847); experiment: Inhibition of human Ghrelin receptor
Sequence of Growth hormone secretagogue receptor type 1 (Q92847 whole entry): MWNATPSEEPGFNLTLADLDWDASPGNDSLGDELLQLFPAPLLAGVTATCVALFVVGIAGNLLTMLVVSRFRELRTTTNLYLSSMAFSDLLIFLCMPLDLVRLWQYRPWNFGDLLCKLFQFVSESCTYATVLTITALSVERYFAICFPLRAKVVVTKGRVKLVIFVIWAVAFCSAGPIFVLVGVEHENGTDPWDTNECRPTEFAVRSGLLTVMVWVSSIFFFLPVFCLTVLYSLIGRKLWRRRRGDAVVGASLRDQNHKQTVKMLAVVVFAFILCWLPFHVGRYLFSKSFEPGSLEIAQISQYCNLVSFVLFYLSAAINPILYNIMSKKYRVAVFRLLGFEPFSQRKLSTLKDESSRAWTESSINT

Cytochrome P450 2C19 = Cytochrome P450 2C19 (Homo sapiens, UniProt P33261); experiment: Inhibition of CYP2C19; format: ADME
Sequence of Cytochrome P450 2C19 (P33261 whole entry): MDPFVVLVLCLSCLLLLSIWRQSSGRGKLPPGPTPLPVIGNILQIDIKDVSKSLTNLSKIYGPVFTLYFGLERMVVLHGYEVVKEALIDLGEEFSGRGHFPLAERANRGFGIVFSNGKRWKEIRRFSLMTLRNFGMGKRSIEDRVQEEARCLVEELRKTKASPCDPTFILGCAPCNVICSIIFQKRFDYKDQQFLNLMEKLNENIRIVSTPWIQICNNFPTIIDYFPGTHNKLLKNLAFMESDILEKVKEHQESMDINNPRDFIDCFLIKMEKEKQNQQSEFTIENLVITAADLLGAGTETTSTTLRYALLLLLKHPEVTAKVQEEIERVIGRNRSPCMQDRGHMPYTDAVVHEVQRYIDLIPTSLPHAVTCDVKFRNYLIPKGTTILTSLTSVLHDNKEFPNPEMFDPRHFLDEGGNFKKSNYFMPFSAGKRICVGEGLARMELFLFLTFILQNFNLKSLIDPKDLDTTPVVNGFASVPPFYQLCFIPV

Stomach [14] = experiment: Potentiation of electrical field stimulation-induced contraction in New Zealand white rabbit gastric antrum at 10 uM; format: functional; conditions: Oryctolagus cuniculus
[15] = Oral bioavailability in rat; format: ADME, organism-based; conditions: in vivo
Cytochrome P450 1A2 = target: T3, Cytochrome P450 1A2 (Homo sapiens, UniProt P05177); experiment: Inhibition of CYP1A2; format: ADME
T3 sequence (P05177 whole entry): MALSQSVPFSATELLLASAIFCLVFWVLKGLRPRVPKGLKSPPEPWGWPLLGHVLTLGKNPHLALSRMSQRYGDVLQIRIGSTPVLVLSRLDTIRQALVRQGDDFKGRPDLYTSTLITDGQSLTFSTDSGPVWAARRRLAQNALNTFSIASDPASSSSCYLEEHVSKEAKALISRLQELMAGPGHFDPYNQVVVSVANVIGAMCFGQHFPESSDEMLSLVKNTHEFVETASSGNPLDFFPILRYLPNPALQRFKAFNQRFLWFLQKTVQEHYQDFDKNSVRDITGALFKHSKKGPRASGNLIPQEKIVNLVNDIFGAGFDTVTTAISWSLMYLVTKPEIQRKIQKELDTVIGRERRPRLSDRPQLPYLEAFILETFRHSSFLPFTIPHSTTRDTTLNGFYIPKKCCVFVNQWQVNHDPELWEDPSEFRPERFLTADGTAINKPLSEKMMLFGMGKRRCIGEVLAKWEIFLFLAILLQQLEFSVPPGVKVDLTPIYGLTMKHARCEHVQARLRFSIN

[16] = Distribution coefficient, log D at pH 7.4; format: physicochemical; conditions: octanol/water
Cytochrome P450 2C9 = Cytochrome P450 2C9 (Homo sapiens, UniProt P11712); experiment: Inhibition of CYP2C9; format: ADME
Sequence of Cytochrome P450 2C9 (P11712 whole entry): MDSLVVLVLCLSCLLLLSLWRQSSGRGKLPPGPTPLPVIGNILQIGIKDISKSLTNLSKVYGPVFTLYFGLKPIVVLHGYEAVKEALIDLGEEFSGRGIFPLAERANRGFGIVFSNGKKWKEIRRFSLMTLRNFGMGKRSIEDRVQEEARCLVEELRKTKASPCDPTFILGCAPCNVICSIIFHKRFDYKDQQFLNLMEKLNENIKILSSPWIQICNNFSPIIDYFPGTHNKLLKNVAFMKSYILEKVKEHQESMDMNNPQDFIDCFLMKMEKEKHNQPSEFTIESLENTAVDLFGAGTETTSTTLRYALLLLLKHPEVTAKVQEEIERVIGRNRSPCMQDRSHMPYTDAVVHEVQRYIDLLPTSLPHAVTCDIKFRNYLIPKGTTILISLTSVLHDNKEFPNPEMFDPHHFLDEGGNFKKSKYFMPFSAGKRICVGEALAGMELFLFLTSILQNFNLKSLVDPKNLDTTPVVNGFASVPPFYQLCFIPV

Cytochrome P450 2D6 = Cytochrome P450 2D6 (Homo sapiens, UniProt P10635); experiment: Inhibition of CYP2D6; format: ADME
Sequence of Cytochrome P450 2D6 (P10635 whole entry): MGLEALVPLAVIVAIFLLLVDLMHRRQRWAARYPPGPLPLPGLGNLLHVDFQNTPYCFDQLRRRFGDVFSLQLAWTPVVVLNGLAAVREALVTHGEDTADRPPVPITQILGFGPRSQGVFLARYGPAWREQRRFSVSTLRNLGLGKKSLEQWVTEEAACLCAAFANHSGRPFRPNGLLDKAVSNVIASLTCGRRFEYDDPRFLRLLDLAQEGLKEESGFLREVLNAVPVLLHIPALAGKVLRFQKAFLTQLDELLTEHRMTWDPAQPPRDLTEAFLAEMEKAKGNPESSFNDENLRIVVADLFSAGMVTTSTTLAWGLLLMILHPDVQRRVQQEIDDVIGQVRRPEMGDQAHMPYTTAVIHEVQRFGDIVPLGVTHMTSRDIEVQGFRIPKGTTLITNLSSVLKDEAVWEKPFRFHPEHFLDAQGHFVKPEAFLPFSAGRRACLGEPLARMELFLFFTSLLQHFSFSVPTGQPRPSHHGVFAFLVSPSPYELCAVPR

[17] = Oral bioavailability in dog; format: ADME, organism-based, Canis lupus familiaris; conditions: in vivo
Stomach [18] = experiment: Potentiation of electrical field stimulation-induced contraction in New Zealand white rabbit gastric antrum at 1.5 uM; format: functional; conditions: Oryctolagus cuniculus
Motilin receptor [19] = target: T1, Motilin receptor; experiment: Agonist activity at human recombinant motilin receptor expressed in CHO cells by FLIPR assay; format: functional, cell-based

T1 sequence (O43193 whole entry): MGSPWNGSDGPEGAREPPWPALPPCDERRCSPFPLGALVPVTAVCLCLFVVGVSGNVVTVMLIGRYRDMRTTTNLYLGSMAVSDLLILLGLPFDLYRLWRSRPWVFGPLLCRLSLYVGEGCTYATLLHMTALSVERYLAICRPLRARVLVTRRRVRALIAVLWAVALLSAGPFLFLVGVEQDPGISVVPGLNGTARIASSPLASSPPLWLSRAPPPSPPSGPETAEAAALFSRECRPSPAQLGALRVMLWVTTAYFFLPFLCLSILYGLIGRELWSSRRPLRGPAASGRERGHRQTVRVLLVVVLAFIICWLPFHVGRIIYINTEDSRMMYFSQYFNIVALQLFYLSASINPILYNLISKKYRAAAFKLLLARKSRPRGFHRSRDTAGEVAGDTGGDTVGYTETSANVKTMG

Compound	EC50 (Motilin receptor [1])	CL (Liver microsomes [2])	CL (Liver microsomes [3])	IC50 (Cytochrome P450 3A4 [4])	IC50 (Cytochrome P450 3A4 [5])	other results
COc1cccc(CCN(Cc2ccccc2-c2ccc(CN3CCNCC3)cc2)C(=O)COc2ccccc2)c1	251 nM	–	–	–	–	–
C[C@@H]1CN(Cc2ccc(-c3cccnc3C(=O)N3CCC(Nc4ccc(C(N)=O)cc4)CC3)cc2)C[C@H](C)N1	2510 nM	–	–	–	–	–
COc1ccc(NC2CCN(C(=O)c3ncccc3-c3ccc(CN4C[C@@H](C)N[C@@H](C)C4)cc3)CC2)cc1	1000 nM	–	–	–	–	–
C[C@@H]1CN(Cc2ccc(-c3cccnc3C(=O)N3CCC(Nc4cccc(F)c4)CC3)cc2)C[C@H](C)N1	6.31 nM	4.4 mL/min/g	6.5 mL/min/g	–	–	–
Cc1ccc(S(=O)(=O)NCC(=O)N(C)Cc2ccccc2-c2ccc(CN3C[C@@H](C)N[C@@H](C)C3)cc2)cc1	20 nM	–	–	–	–	–
C[C@@H]1CN(Cc2ccc(-c3ccccc3CN(C)C(=O)COc3ccc(F)cc3)cc2)C[C@H](C)N1	31.6 nM	–	–	6000 nM	7300 nM	–
C[C@@H]1CN(Cc2ccc(-c3cccnc3C(=O)N3CCC(Nc4cccc(F)c4)CC3)cc2F)C[C@H](C)N1	10 nM	9.4 mL/min/g	12 mL/min/g	–	–	–
COc1cc(-c2cccnc2C(=O)N2CCC(Nc3ccc(F)cc3)CC2)ccc1CN1C[C@@H](C)N[C@@H](C)C1	5.01 nM	5.3 mL/min/g	5.9 mL/min/g	–	–	–
COCCCN(Cc1ccccc1-c1ccc(CN2CCNCC2)cc1)C(=O)COc1ccccc1	398 nM	–	–	–	–	–
C[C@@H]1CN(Cc2ccc(-c3ccccc3CN(C)C(=O)COc3ccccc3)cc2)C[C@H](C)N1	79.4 nM	4.9 mL/min/g	9.5 mL/min/g	7000 nM	24000 nM	–
C[C@@H]1CN(Cc2ccc(-c3ccccc3CN(C)C(=O)CSc3ccccc3)cc2)C[C@H](C)N1	3.16 nM	–	–	–	–	–
C[C@@H]1CN(Cc2ccc(-n3ccnc3C(=O)N3CCC(Nc4cccc(F)c4)CC3)cc2)C[C@H](C)N1.Cl	–	–	–	–	–	solubility [6]: ≥ 500 µg/mL
CCN(CCc1ccccc1)C(=O)c1ccccc1-c1ccc(CN2C[C@@H](C)N[C@@H](C)C2)cc1	7.94 nM	40 mL/min/g	26 mL/min/g	900 nM	1500 nM	–
C[C@@H]1CN(Cc2ccc(-c3cccnc3C(=O)N3CCC(Nc4ccc(F)c(F)c4)CC3)cc2)C[C@H](C)N1	2 nM	7 mL/min/g	5.9 mL/min/g	–	–	–
C[C@@H]1CN(Cc2ccc(-c3cccnc3C(=O)N3CCC(Cc4ccc(F)cc4)CC3)cc2)C[C@H](C)N1	10 nM	16 mL/min/g	16 mL/min/g	13000 nM	5600 nM	–
C[C@@H]1CN(Cc2ccc(-c3ccccc3CN(C)C(=O)Cc3ccc(F)cc3)cc2)C[C@H](C)N1	50.1 nM	–	–	–	–	–
C[C@@H]1CN(Cc2ccc(-c3ccccc3CN(C)C(=O)Cc3cccc(Cl)c3)cc2)C[C@H](C)N1	79.4 nM	20 mL/min/g	17 mL/min/g	1400 nM	1500 nM	–
C[C@@H]1CN(Cc2ccc(-c3ccccc3CN(C)C(=O)CS(=O)(=O)c3ccccc3)cc2)C[C@H](C)N1	10 nM	6.8 mL/min/g	4.3 mL/min/g	3000 nM	8900 nM	–
C[C@@H]1CN(Cc2ccc(-c3cccnc3C(=O)N3CCC(Nc4ccc(C#N)cc4)CC3)cc2)C[C@H](C)N1	631 nM	–	–	–	–	–
C[C@@H]1CN(Cc2ccc(-c3cccnc3C(=O)N3CCC(Nc4cccc(C#N)c4)CC3)cc2)C[C@H](C)N1	20 nM	3.5 mL/min/g	4.6 mL/min/g	–	–	–

Compound	EC50 (Motilin receptor [1])	CL (Liver microsomes [2])	CL (Liver microsomes [3])	IC50 (Cytochrome P450 3A4 [4])	IC50 (Cytochrome P450 3A4 [5])	other results
C[C@@H]1CN(Cc2ccc(-c3ccccc3C(=O)N3CCC(NC(=O)c4ccc(F)cc4)CC3)cc2)C[C@H](C)N1	> 10000 nM	–	–	–	–	–
C[C@@H]1CN(Cc2ccc(-c3cccnc3C(=O)N3CCC(Nc4ccc(F)cc4)CC3)cc2)C[C@H](C)N1	20 nM	2.6 mL/min/g	2.8 mL/min/g	> 100000 nM	> 100000 nM	Emax at 1 µM (Stomach [7]): 299%; clearance [8]: 53 mL/min/kg; clearance [9]: 19 mL/min/kg; IC50 [10]: > 31600 nM; Emax at 0.3 µM (Stomach [11]): 168%; Emax at 3 µM (Stomach [12]): 343%; EC50 [13]: 100 nM; IC50 (Cytochrome P450 2C19): > 100000 nM; Emax at 10 µM (Stomach [14]): 486%; bioavailability [15]: 13%; IC50 (Cytochrome P450 1A2): > 100000 nM; logD [16]: 0.72; IC50 (Cytochrome P450 2C9): > 100000 nM; IC50 (Cytochrome P450 2D6): 15000 nM; bioavailability [17]: 58%
C[C@@H]1CN(Cc2ccc(-c3ccccc3C(=O)N3CCC(Cc4ccc(F)cc4)CC3)cc2)C[C@H](C)N1	10 nM	29 mL/min/g	7 mL/min/g	600 nM	500 nM	–
C[C@@H]1CN(Cc2ccc(-c3ccccc3C(=O)N3CCC(Nc4ccccc4)CC3)cc2)C[C@H](C)N1	5.01 nM	7 mL/min/g	20 mL/min/g	12000 nM	17000 nM	–
C[C@@H]1CN(Cc2ccc(-c3ccccc3C(=O)N3CCC(C(=O)c4ccc(F)cc4)CC3)cc2)C[C@H](C)N1	63.1 nM	–	–	4800 nM	3600 nM	–
C[C@@H]1CN(Cc2ccc(-n3ccnc3C(=O)N3CCC(Nc4cccc(F)c4)CC3)cc2)C[C@H](C)N1	15.8 nM	3.4 mL/min/g	4.1 mL/min/g	58000 nM	46000 nM	clearance [8]: 61 mL/min/kg; Emax at 0.3 µM (Stomach [11]): 73%; Emax at 3 µM (Stomach [12]): 224%; EC50 [13]: 501 nM; IC50 (Cytochrome P450 2C19): > 100000 nM; bioavailability [15]: 17%; IC50 (Cytochrome P450 1A2): 74000 nM; logD [16]: 0.82; IC50 (Cytochrome P450 2C9): > 100000 nM; Emax at 1.5 µM (Stomach [18]): 302%; IC50 (Cytochrome P450 2D6): 29000 nM
C[C@@H]1CN(Cc2ccc(-c3ccccc3C(=O)N3CCC(Nc4ccc(F)cc4)CC3)nc2)C[C@H](C)N1	> 10000 nM	–	–	–	–	–
C[C@@H]1CN(Cc2cnc(-c3ccccc3C(=O)N3CCC(Nc4ccc(F)cc4)CC3)s2)C[C@H](C)N1	398 nM	–	–	–	–	–
C[C@@H]1CN(Cc2ccc(-c3ccccc3C(=O)N3CCC(Nc4ccc(Cl)cc4)CC3)cc2)C[C@H](C)N1	50.1 nM	8 mL/min/g	33 mL/min/g	5200 nM	3500 nM	–
C[C@@H]1CN(Cc2ccc(-c3cccnc3C(=O)N3CCC(Nc4ccc(F)cc4)CC3)cc2)C[C@H](C)N1.Cl	–	–	–	–	–	solubility [6]: ≥ 1000 µg/mL
COc1cccc(CCN(Cc2ccccc2-c2ccc(CN3C[C@@H](C)N[C@@H](C)C3)cc2)C(=O)NC2CCCCC2)c1	50.1 nM	> 50 mL/min/g	23 mL/min/g	200 nM	400 nM	EC50 (Motilin receptor [19]): 10 nM
C[C@@H]1CN(Cc2ccc(-c3cccnc3C(=O)N3CCC(Nc4ccccc4C#N)CC3)cc2)C[C@H](C)N1	794 nM	–	–	–	–	–
Cc1cc(CC(=O)N(C)Cc2ccccc2-c2ccc(CN3C[C@@H](C)N[C@@H](C)C3)cc2)on1	1000 nM	2.4 mL/min/g	2.9 mL/min/g	40000 nM	> 100000 nM	–
CC(C)CCC(=O)N(C)Cc1ccccc1-c1ccc(CN2C[C@@H](C)N[C@@H](C)C2)cc1	251 nM	–	–	–	–	–
C[C@@H]1CN(Cc2ccc(-c3ccccc3C(=O)N3CCC(Oc4ccc(F)cc4)CC3)cc2)C[C@H](C)N1	63.1 nM	–	–	–	–	–
C[C@@H]1CN(Cc2ccc(-c3cccnc3C(=O)N3CCC(Nc4ccc(F)cc4)CC3)cc2F)C[C@H](C)N1	3.98 nM	5.5 mL/min/g	6.5 mL/min/g	–	–	–
C[C@@H]1CN(Cc2ccc(N3CCCC3C(=O)N3CCC(Nc4cccc(F)c4)CC3)cc2)C[C@H](C)N1 (some centres undefined)	2510 nM	–	–	–	–	–
C[C@@H]1CN(Cc2ccc(-c3cccnc3C(=O)N3CCC(Nc4ccccc4F)CC3)cc2)C[C@H](C)N1	50.1 nM	–	–	–	–	–
C[C@@H]1CN(Cc2ccc(-c3ccccc3C(=O)N3CCC(Nc4ccc(F)cc4)CC3)cc2)C[C@H](C)N1	2.51 nM	–	–	–	–	–
CC[C@H]1OC(=O)[C@H](C)[C@@H](O[C@H]2C[C@@](C)(OC)[C@@H](O)[C@H](C)O2)[C@H](C)[C@@H](O[C@@H]2O[C@H](C)C[C@H](N(C)C)[C@H]2O)[C@](C)(O)C[C@@H](C)C(=O)[C@H](C)[C@@H](O)[C@]1(C)O [ERYTHROMYCIN]	–	–	–	–	–	Emax at 1 µM (Stomach [7]): 189%; Emax at 0.3 µM (Stomach [11]): 69%; Emax at 3 µM (Stomach [12]): 490%; Emax at 10 µM (Stomach [14]): 368%
